Measurements reported in ChEMBL document CHEMBL1133005, “Improving the oral bioavailability of the iron chelator HBED by breaking the symmetry of the intramolecular H-bond network” (J Med Chem, 2000).
Each block holds one molecule with its values, some of them ahead of it.

Experiments:
Type in all cases: physicochemical
[1] = Partition coefficient (logP); settings: octanol/water
In short: (§1)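 Free-ligand partition coefficients are measured by the pH-metric technique. This uses two linked titrations: a normal aqueous titration, then a two-phase titration in the presence of the partition solvent.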

[2] = Evaluated for ionization constant (pKa3) by titrations performed in the presence of EtOH and at a dielectric constant of 52; settings: EtOH cosolvent; read-out: pKa3
In short: (§2)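 pH-metric titration in mixed water/cosolvent media (MeOH or EtOH, depending on the ligand) at several cosolvent proportions, each proportion setting the dielectric constant. Electrode calibrated with pH 7.00 phosphate buffer and standardized after a blank titration by a nonlinear semiempirical fit. Readings were converted to pcH to give concentration-scale constants.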

[3] = Evaluated for ionization constant (pKa3) by titrations performed in the presence of EtOH and at a dielectric constant of 63; settings: EtOH cosolvent; read-out: pKa3; in short: as §2
[4] = Evaluated for ionization constant (pKa2) by titrations performed using method of Yasuda and Shedlovsky; settings: read-out: pKa2
In short: (§3)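 Aqueous constants were extrapolated by the Yasuda–Shedlovsky method from pH-metric titrations run at several MeOH or EtOH cosolvent levels. Electrode calibrated with pH 7.00 phosphate buffer and standardized after a blank titration. Values are expressed on the pcH (-log[H+]) concentration scale.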

[5] = Partition coefficient (logP) (cyclohexane); in short: as §1
[6] = Partition coefficient (logP) (chloroform); in short: as §1
[7] = Evaluated for ionization constant (pKa2) by titrations performed in the presence of EtOH and at a dielectric constant of 57; settings: EtOH cosolvent, dielectric constant 57; read-out: pKa2; in short: as §2
[8] = Evaluated for ionization constant (pKa3) by titrations performed using the method of Yasuda and Shedlovsky; settings: read-out: pKa3; in short: as §3
[9] = Evaluated for ionization constant (pKa3) by titrations performed in the presence of EtOH and at a dielectric constant of 57; settings: EtOH cosolvent; read-out: pKa3; in short: as §2
[10] = Evaluated for ionization constant (pKa4) by titrations performed using the method of Yasuda and Shedlovsky; settings: read-out: pKa4
In short: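 Potentiometric pH titration. The electrode is calibrated with pH 7.00 phosphate buffer. A blank titration before each set standardizes the electrode by a nonlinear semiempirical equation, and readings are converted to the concentration scale pcH = −log[H+]. Runs use varying amounts of MeOH or EtOH cosolvent, and aqueous pKa values are extrapolated by the Yasuda–Shedlovsky method. Low pKa values (pH < 2) are determined by spectrophotometric titration.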

[11] = Evaluated for ionization constant (pKa4) by titrations performed in the presence of EtOH and at a dielectric constant of 52; settings: EtOH cosolvent; read-out: pKa4; in short: as §2
[12] = Evaluated for ionization constant (pKa4) by titrations performed in the presence of EtOH and at a dielectric constant of 63; settings: EtOH cosolvent; read-out: pKa4; in short: as §2
[13] = Evaluated for ionization constant (pKa1) by titrations performed using method of Yasuda and Shedlovsky; settings: read-out: pKa1; in short: as §3
[14] = Evaluated for ionization constant (pKa2) by titrations performed in the presence of EtOH and at a dielectric constant of 52; settings: EtOH cosolvent, dielectric constant 52; read-out: pKa2; in short: as §2
[15] = Evaluated for ionization constant (pKa4) by titrations performed in the presence of EtOH and at a dielectric constant of 57; settings: EtOH cosolvent; read-out: pKa4; in short: as §2
[16] = Evaluated for ionization constant (pKa4) by titrations performed in presence of a MeOH and at a dielectric constant of 49; settings: MeOH cosolvent; read-out: pKa4; in short: as §2
[17] = Evaluated for ionization constant (pKa2) by titrations performed in presence of a MeOH and at a dielectric constant of 56; settings: MeOH cosolvent, dielectric constant 56; read-out: pKa2; in short: as §2
[18] = Evaluated for ionization constant (pKa3) by titrations performed in presence of a MeOH and at a dielectric constant of 49; settings: MeOH cosolvent; read-out: pKa3; in short: as §2
[19] = Evaluated for ionization constant (pKa3) by titrations performed in presence of a MeOH and at a dielectric constant of 62; settings: MeOH cosolvent; read-out: pKa3; in short: as §2
[20] = Evaluated for ionization constant (pKa1) by titrations performed in presence of a MeOH and at a dielectric constant of 62; settings: MeOH cosolvent, dielectric constant 62; read-out: pKa1; in short: as §2
[21] = Evaluated for ionization constant (pKa4) by titrations performed in presence of a MeOH and at a dielectric constant of 62; settings: MeOH cosolvent; read-out: pKa4; in short: as §2
[22] = Evaluated for ionization constant (pKa4) by titrations performed in presence of a MeOH and at a dielectric constant of 56; settings: MeOH cosolvent; read-out: pKa4; in short: as §2
[23] = Evaluated for ionization constant (pKa2) by titrations performed in presence of a MeOH and at a dielectric constant of 62; settings: MeOH cosolvent, dielectric constant 62; read-out: pKa2; in short: as §2
[24] = Evaluated for ionization constant (pKa2) by titrations performed in presence of a MeOH and at a dielectric constant of 49; settings: MeOH cosolvent, dielectric constant 49; read-out: pKa2; in short: as §2
[25] = Evaluated for ionization constant (pKa3) by titrations performed in presence of a MeOH and at a dielectric constant of 56; settings: MeOH cosolvent; read-out: pKa3; in short: as §2
[26] = Evaluated for ionization constant (pKa1) by titrations performed in presence of a MeOH and at a dielectric constant of 56; settings: MeOH cosolvent, dielectric constant 56; read-out: pKa1; in short: as §2

logP [1]: 3.35
pKa [2]: 5.09
pKa [3]: 5.45
pKa [4]: 10.9
logP [5]: 3.22
logP [6]: 3.35
pKa [7]: 11.6
pKa [8]: 5.7
pKa [9]: 5.25
pKa [10]: 1.8
pKa [11]: 1.05
pKa [12]: 1.42
pKa [13]: 12.2
pKa [14]: 11.8
pKa [15]: 1.21
SMILES: CCOC(=O)CN(CCN(CC(=O)OCC)Cc1ccccc1O)Cc1ccccc1O

logP [1]: 2.86
pKa [16]: 0.69
pKa [17]: 11.6
pKa [18]: 5.4
pKa [4]: 10.9
pKa [19]: 5.58
pKa [20]: 12.6
logP [5]: 2.11
pKa [21]: 1.1
pKa [8]: 5.7
pKa [10]: 1.4
pKa [22]: 0.82
pKa [23]: 11.3
pKa [24]: 11.9
pKa [13]: 12.2
pKa [25]: 5.46
pKa [26]: 12.9
SMILES: COC(=O)CN(CCN(CC(=O)OC)Cc1ccccc1O)Cc1ccccc1O
